Source: ChEMBL document CHEMBL3808334, “Synthesis and in vitro evaluation of novel triazine analogues as anticancer agents and their interaction studies with bovine serum albumin” (Eur J Med Chem, 2016)

Key:
Assay type in all cases: functional
[1] = Growth inhibition of human DU145 cells assessed as cell growth at 10 uM incubated for 48 hrs by sulforhodamine B assay; conditions: DU-145, 48 h, read-out: Activity
Procedure, shortened: (§1)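 Primary screen at one dose (10 µM) across 60 human cancer cell lines. Readout was growth percent relative to untreated control and time-zero.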

[2] = tested on: SK-MEL-5; assay: Growth inhibition of human SK-MEL-5 cells assessed as cell growth at 10 uM incubated for 48 hrs by sulforhodamine B assay; conditions: SK-MEL-5, 48 h, read-out: Activity
[3] = tested on: NCI-H226; assay: Growth inhibition of human NCI-H226 cells assessed as cell growth at 10^-8 M incubated for 48 hrs by sulforhodamine B assay; conditions: NCI-H226, 48 h, read-out: Activity
[4] = Growth inhibition of human Caki1 cells assessed as cell growth at 10^-5 M incubated for 48 hrs by sulforhodamine B assay; conditions: CAKI-1, 48 h, read-out: Activity
Procedure, shortened: (§2)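 Cells seeded at 5,000–40,000/well according to doubling time and preincubated 24 h at 37 °C, 5% CO2. Time-zero plates were TCA-fixed. DMSO concentrate was diluted in medium with 50 µg/ml gentamicin to give five concentrations (10-fold or ½ log steps), then exposed 48 h. Cells were TCA-fixed, stained with 0.4% SRB and read at 515 nm. Percent growth was taken against time-zero and control; GI50, TGI and LC50 derived.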

[5] = tested on: MDA-MB-435; assay: Growth inhibition of human MDA-MB-435 cells assessed as cell growth at 10^-6 M incubated for 48 hrs by sulforhodamine B assay; conditions: MDA-MB-435, 48 h, read-out: Activity
[6] = tested on: NCI-H460; assay: Growth inhibition of human NCI-H460 cells assessed as cell growth at 10^-5 M incubated for 48 hrs by sulforhodamine B assay; conditions: NCI-H460, 48 h, read-out: Activity
[7] = tested on: HT-29; assay: Growth inhibition of human HT-29 cells assessed as cell growth at 10^-4 M incubated for 48 hrs by sulforhodamine B assay; conditions: HT-29, 48 h, read-out: Activity
[8] = tested on: Malme-3M; assay: Growth inhibition of human MALME-3M cells assessed as cell growth at 10^-4 M incubated for 48 hrs by sulforhodamine B assay; conditions: read-out: Activity
[9] = tested on: NCI-H322M; assay: Growth inhibition of human NCI-H322M cells assessed as cell growth at 10^-7 M incubated for 48 hrs by sulforhodamine B assay; conditions: read-out: Activity
[10] = Growth inhibition of human DU145 cells incubated for 48 hrs by sulforhodamine B assay; conditions: DU-145, 48 h; for CC50: read-out: pLC50 (the source's name) (converted); procedure, shortened: as §2
[11] = tested on: MDA-MB-468; assay: Growth inhibition of human MDA-MB-468 cells assessed as cell growth at 10 uM incubated for 48 hrs by sulforhodamine B assay; conditions: MDA-MB-468, 48 h, read-out: Activity
[12] = tested on: MDA-MB-435; assay: Growth inhibition of human MDA-MB-435 cells incubated for 48 hrs by sulforhodamine B assay; conditions: MDA-MB-435, 48 h
Procedure, shortened: (§3)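 Cells were plated at 5,000–40,000 per well according to doubling time and preincubated 24 h at 37 °C in 5% CO2; time-zero plates were then TCA-fixed. Five concentrations (10-fold or ½-log dilutions, DMSO stock) were incubated 48 h. Cells were TCA-fixed, stained with 0.4% SRB and read at 515 nm. GI50 was taken where [(Ti−Tz)/(C−Tz)]×100 = 50.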

[13] = tested on: M14; assay: Growth inhibition of human M14 cells assessed as cell growth at 10^-8 M incubated for 48 hrs by sulforhodamine B assay; conditions: M14, 48 h, read-out: Activity
[14] = Growth inhibition of human HCT116 cells assessed as cell growth at 10^-6 M incubated for 48 hrs by sulforhodamine B assay; conditions: HCT-116, 48 h, read-out: Activity; procedure, shortened: as §2
[15] = Growth inhibition of human SW620 cells assessed as cell growth at 10^-5 M incubated for 48 hrs by sulforhodamine B assay; conditions: SW-620, 48 h, read-out: Activity
[16] = tested on: A549; assay: Growth inhibition of human A549/ATCC cells assessed as cell growth at 10^-4 M incubated for 48 hrs by sulforhodamine B assay; conditions: A549, 48 h, read-out: Activity
[17] = tested on: MDA-MB-231; assay: Growth inhibition of human MDA-MB-231 cells assessed as cell growth at 10^-7 M incubated for 48 hrs by sulforhodamine B assay; conditions: MDA-MB-231, 48 h, read-out: Activity
[18] = Growth inhibition of human TK10 cells assessed as cell growth at 10^-6 M incubated for 48 hrs by sulforhodamine B assay; conditions: TK-10, 48 h, read-out: Activity
[19] = tested on: NCI-H226; assay: Growth inhibition of human NCI-H226 cells assessed as cell growth at 10 uM incubated for 48 hrs by sulforhodamine B assay; conditions: NCI-H226, 48 h, read-out: Activity
[20] = Growth inhibition of human SW620 cells assessed as cell growth at 10^-4 M incubated for 48 hrs by sulforhodamine B assay; conditions: SW-620, 48 h, read-out: Activity
[21] = tested on: KM12; assay: Growth inhibition of human KM12 cells incubated for 48 hrs by sulforhodamine B assay; conditions: KM12, 48 h; procedure, shortened: as §3
[22] = tested on: U-251; assay: Growth inhibition of human U251 cells incubated for 48 hrs by sulforhodamine B assay; conditions: U-251, 48 h; procedure, shortened: as §3
[23] = tested on: KM12; assay: Growth inhibition of human KM12 cells assessed as cell growth at 10^-8 M incubated for 48 hrs by sulforhodamine B assay; conditions: KM12, 48 h, read-out: Activity
[24] = tested on: M14; assay: Growth inhibition of human M14 cells incubated for 48 hrs by sulforhodamine B assay; conditions: M14, 48 h; procedure, shortened: as §3
[25] = Growth inhibition of human HOP92 cells assessed as cell growth at 10^-6 M incubated for 48 hrs by sulforhodamine B assay; conditions: HOP-92, 48 h, read-out: Activity
[26] = Growth inhibition of human HCT116 cells assessed as cell growth at 10 uM incubated for 48 hrs by sulforhodamine B assay; conditions: HCT-116, 48 h, read-out: Activity; procedure, shortened: as §1
[27] = tested on: NCI-H460; assay: Growth inhibition of human NCI-H460 cells assessed as cell growth at 10^-4 M incubated for 48 hrs by sulforhodamine B assay; conditions: NCI-H460, 48 h, read-out: Activity
[28] = Growth inhibition of human SW620 cells assessed as cell growth at 10 uM incubated for 48 hrs by sulforhodamine B assay; conditions: SW-620, 48 h, read-out: Activity
[29] = read-out: LC50 (the source's name)
[30] = read-out: pLC50 (the source's name) (converted)

SMILES: c1ccc2[nH]c(-c3ccc(Nc4nc(N5CCCCC5)nc(N5CCOCC5)n4)cc3)nc2c1
- growth at 10 µM [1]: 39%
- growth at 10 µM [2]: -90.8%
- growth at 0.01 µM [3]: 84%
- growth at 10 µM [4]: -55%
- growth at 1 µM [5]: 95%
- growth at 10 µM [6]: -26%
- growth at 100 µM [7]: -46%
- growth at 100 µM [8]: -80%
- growth at 0.1 µM [9]: 97%
- LC50 (50% net cell kill) [10]: > 100000 nM
- GI50 ([10]; read-out: GI50): 4280 nM
- TGI ([10]; read-out: TGI): > 100000 nM
- GI50 ([10]; read-out: pGI50 (converted)): 4270 nM
- CC50 [10]: > 100000 nM
- TGI ([10]; read-out: pTGI (converted)): > 100000 nM
- growth at 10 µM [11]: -3.66%
- GI50 ([12]; read-out: GI50): 2060 nM
- CC50 [12, 29]: > 100000 nM
- TGI ([12]; read-out: TGI): 4590 nM
- GI50 ([12]; read-out: pGI50 (converted)): 2040 nM
- CC50 [12, 30]: > 100000 nM
- TGI ([12]; read-out: pTGI (converted)): 4570 nM
- growth at 0.01 µM [13]: 95%
- growth at 1 µM [14]: 95%
- growth at 10 µM [15]: -29%
- growth at 100 µM [16]: -12%
- growth at 0.1 µM [17]: 98%
- growth at 1 µM [18]: 105%
- growth at 10 µM [19]: 32.7%
- growth at 100 µM [20]: -53%
- GI50 ([21]; read-out: GI50): 2850 nM
- CC50 [21, 29]: > 100000 nM
- TGI ([21]; read-out: TGI): 9540 nM
- GI50 ([21]; read-out: pGI50 (converted)): 2820 nM
- CC50 [21, 30]: > 100000 nM
- TGI ([21]; read-out: pTGI (converted)): 9550 nM
- GI50 ([22]; read-out: GI50): 2180 nM
- CC50 [22, 29]: 76800 nM
- TGI ([22]; read-out: TGI): 10000 nM
- GI50 ([22]; read-out: pGI50 (converted)): 2190 nM
- CC50 [22, 30]: 77600 nM
- TGI ([22]; read-out: pTGI (converted)): 10000 nM
- growth at 0.01 µM [23]: 101%
- GI50 ([24]; read-out: GI50): 2050 nM
- CC50 [24, 29]: 15600 nM
- TGI ([24]; read-out: TGI): 4720 nM
- GI50 ([24]; read-out: pGI50 (converted)): 2040 nM
- CC50 [24, 30]: 15500 nM
- TGI ([24]; read-out: pTGI (converted)): 4680 nM
- growth at 1 µM [25]: 95%
- growth at 10 µM [26]: 9.65%
- growth at 100 µM [27]: -45%
- growth at 10 µM [28]: 5.3%

SMILES: Clc1ccc(-c2nc(Nc3ccc(-c4nc5ccccc5[nH]4)cc3)nc(N3CCOCC3)n2)cc1
- growth at 10 µM [1]: -94%
- growth at 10 µM [2]: -97.6%
- growth at 0.01 µM [3]: 101%
- growth at 10 µM [4]: -99%
- growth at 1 µM [5]: 36%
- growth at 10 µM [6]: -73%
- growth at 100 µM [7]: -42%
- growth at 100 µM [8]: -16%
- growth at 0.1 µM [9]: 94%
- LC50 (50% net cell kill) [10]: 4330 nM
- GI50 ([10]; read-out: GI50): 452 nM
- TGI ([10]; read-out: TGI): 1640 nM
- GI50 ([10]; read-out: pGI50 (converted)): 447 nM
- CC50 [10]: 4370 nM
- TGI ([10]; read-out: pTGI (converted)): 1660 nM
- growth at 10 µM [11]: -84%
- GI50 ([12]; read-out: GI50): 596 nM
- TGI ([12]; read-out: TGI): 1860 nM
- GI50 ([12]; read-out: pGI50 (converted)): 603 nM
- TGI ([12]; read-out: pTGI (converted)): 1860 nM
- growth at 0.01 µM [13]: 94%
- growth at 1 µM [14]: -80%
- growth at 10 µM [15]: -79%
- growth at 100 µM [16]: -53%
- growth at 0.1 µM [17]: 92%
- growth at 1 µM [18]: 110%
- growth at 10 µM [19]: -64.5%
- growth at 100 µM [20]: -63%
- GI50 ([21]; read-out: GI50): 370 nM
- CC50 [21, 29]: 4750 nM
- TGI ([21]; read-out: TGI): 1410 nM
- GI50 ([21]; read-out: pGI50 (converted)): 372 nM
- CC50 [21, 30]: 4790 nM
- TGI ([21]; read-out: pTGI (converted)): 1410 nM
- GI50 ([22]; read-out: GI50): 215 nM
- TGI ([22]; read-out: TGI): 442 nM
- GI50 ([22]; read-out: pGI50 (converted)): 214 nM
- TGI ([22]; read-out: pTGI (converted)): 447 nM
- growth at 0.01 µM [23]: 98%
- GI50 ([24]; read-out: GI50): 370 nM
- TGI ([24]; read-out: TGI): 1480 nM
- GI50 ([24]; read-out: pGI50 (converted)): 372 nM
- TGI ([24]; read-out: pTGI (converted)): 1480 nM
- growth at 1 µM [25]: 68%
- growth at 10 µM [26]: -85.5%
- growth at 100 µM [27]: -33%
- growth at 10 µM [28]: -74.2%
